What all share (format): cell-based
Series [1] addresses T1, Keap1/Nrf2 (Homo sapiens) (UniProt Q16236+Q14145). Briefly: Inhibition of Keap1-Nrf2 interaction in HEK293T cells assessed as induction of ARE-luciferase gene expression at 1 uM after 24 hrs relative to control. The following applies: HEK-293T. The essentials:
(§1)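 HEK 293T cells (1 × 105) plated the day before transfection, transiently transfected with 0.1 μg ARE-luc (Nrf2 response element) plasmid by FuGENE6; next day treated with compounds (range 0–100 μM) or sulforaphane 10 μM as positive control for 24 h. Lysates read for luciferase activity; expressed as fold-induction. Cells grown in complete DMEM with 10% FBS, 37 °C, 5% CO2.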

For series [2], the target named is T1, Keap1/Nrf2 (Homo sapiens). Briefly: Inhibition of Keap1-Nrf2 interaction in HEK293T cells assessed as induction of ARE-luciferase gene expression at 100 uM after 24 hrs relative to control. The note with it: HEK-293T. The method in brief:
as §1

Series [3] concerns the target T1, Keap1/Nrf2 (Homo sapiens). Nature of the series: Inhibition of Keap1-Nrf2 interaction in HEK293T cells assessed as induction of ARE-luciferase gene expression at 20 uM after 24 hrs relative to control. The following applies: HEK-293T. The essentials:
as §1

Series [4] in a line: Toxicity in HEK293T cells assessed as mortality at 100 uM after 24 hrs LDH assay relative to control. The note with it: human, hek-293t. The method in brief:
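HEK 293T cells cultured in complete DMEM (10% FBS, antibiotics, sodium pyruvate, nonessential amino acids, 2 mM L-glutamine) at 37 °C, 5% CO2. Treated with increasing concentrations of Keap1 ligands for 24 h. Supernatants collected, cells lysed in 1% Triton, and LDH activity measured with buffer containing L(+)-lactic acid and NAD. Mortality reported when over 5%.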

Each structure is given as a SMILES string.

T1 sequence (Q14145 whole entry, looked up): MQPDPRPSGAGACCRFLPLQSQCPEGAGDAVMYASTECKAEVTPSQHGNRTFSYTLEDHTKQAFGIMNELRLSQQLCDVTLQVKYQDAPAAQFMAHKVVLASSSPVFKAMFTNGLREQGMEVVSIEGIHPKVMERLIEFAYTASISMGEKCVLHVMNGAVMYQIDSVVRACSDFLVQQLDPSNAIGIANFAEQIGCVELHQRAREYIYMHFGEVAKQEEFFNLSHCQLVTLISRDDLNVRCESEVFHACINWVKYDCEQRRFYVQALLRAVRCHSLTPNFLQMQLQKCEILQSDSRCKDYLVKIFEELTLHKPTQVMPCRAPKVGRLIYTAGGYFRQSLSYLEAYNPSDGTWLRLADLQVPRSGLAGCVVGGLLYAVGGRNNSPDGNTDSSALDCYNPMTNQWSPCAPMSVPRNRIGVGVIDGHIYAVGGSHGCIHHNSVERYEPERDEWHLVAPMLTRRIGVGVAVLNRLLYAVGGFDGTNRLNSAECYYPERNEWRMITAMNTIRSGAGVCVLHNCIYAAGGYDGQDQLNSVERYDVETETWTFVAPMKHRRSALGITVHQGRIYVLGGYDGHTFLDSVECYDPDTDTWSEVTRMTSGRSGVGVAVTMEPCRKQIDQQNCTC
T1 sequence (Q16236 whole entry, looked up): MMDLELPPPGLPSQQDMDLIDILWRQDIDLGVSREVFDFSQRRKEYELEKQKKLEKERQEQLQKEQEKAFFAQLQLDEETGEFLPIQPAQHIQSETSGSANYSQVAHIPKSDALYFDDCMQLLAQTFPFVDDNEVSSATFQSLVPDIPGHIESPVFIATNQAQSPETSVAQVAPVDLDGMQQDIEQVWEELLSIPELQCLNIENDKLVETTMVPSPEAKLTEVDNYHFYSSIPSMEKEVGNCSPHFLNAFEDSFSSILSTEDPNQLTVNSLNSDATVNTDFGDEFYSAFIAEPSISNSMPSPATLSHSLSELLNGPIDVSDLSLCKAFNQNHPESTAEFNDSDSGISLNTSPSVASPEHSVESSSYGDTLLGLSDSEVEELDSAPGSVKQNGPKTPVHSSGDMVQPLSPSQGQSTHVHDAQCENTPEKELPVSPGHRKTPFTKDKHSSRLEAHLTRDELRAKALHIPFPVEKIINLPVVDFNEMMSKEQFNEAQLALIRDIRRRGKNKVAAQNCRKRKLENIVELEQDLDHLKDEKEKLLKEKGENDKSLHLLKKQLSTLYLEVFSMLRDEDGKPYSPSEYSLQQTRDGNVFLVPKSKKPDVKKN

For `COC(=O)C1=CC(C)(C)CC(CC(C)=O)C1=O` (stereo not drawn), the fold change (FC) in series [1] turned out to be 0.49; in series [2] it was 8.71; in series [3], 2.2.

As for `C=CCC1CC(C)(C)C=C(C(=O)OC)C1=O` (stereo not drawn), the fold change (FC) in series [1] was 1.34; in series [2], 25.3; in series [3] it was 2.05. For the same compound, the Activity result in series [4] was “Non-Toxic”.

For the compound `CCCCCCC1CC(C)(C)C=C(C(=O)OC)C1=O` (stereo not drawn), the fold change (FC) came to 1.15 in series [1], 64.7 in series [2] and 2 in series [3]. For the same compound, the Activity result in series [4] is given as “Non-Toxic”.

Consider `COC(=O)C1=CC(C)(C)CC(CC(F)(F)F)C1=O` (stereo not drawn), for which the fold change (FC) in series [1] was determined as 0.54; in series [2] it was 17.9; in series [3] it was 1.54. Besides, the mortality – broadly, the percentage killed – in series [4] came to 11%.

As for `COC(=O)C1=CC(C)(C)CC(CC#CCC2CC(C)(C)C=C(C(=O)OC)C2=O)C1=O` (stereo not drawn), the fold change (FC) in series [1] was 52.5.

As to `COC(=O)C1=CC(C)(C)CC(CC(=O)OC(C)(C)C)C1=O` (stereo not drawn), the fold change (FC) amounted to 0.65 in series [1], 1.75 in series [2] and 2 in series [3].

`COC(=O)C1=CC(C)(C)CC(C/C=C/CC2CC(C)(C)C=C(C(=O)OC)C2=O)C1=O` (stereo not drawn): the fold change (FC) in series [1] came to 15.2.

As to `C#CCC1CC(C)(C)C=C(C(=O)OC)C1=O` (stereo not drawn), the fold change (FC) is 1.14 in series [1], 34.2 in series [2] and 1.48 in series [3]. The mortality in series [4] came out at 7%.

Turning to `COC(=O)C1(C)CC(C)(C)C=CC1=O` (stereo not drawn), the fold change (FC) in series [1] worked out at 1.47; in series [2], 4.56; in series [3], 2.43.

As for `COC(=O)C1=CC(C)(C)CC(CCCCC2CC(C)(C)C=C(C(=O)OC)C2=O)C1=O` (stereo not drawn), in series [1], the fold change (FC) was found to be 8.23.

Turning to `CC1(C)C=C(C(=O)O)C(=O)CC1`, the fold change (FC) is 2 in series [1], 29.6 in series [2] and 3.11 in series [3].

For `COC(=O)C1=CC(C)(C)CCC1=O`, the fold change (FC) in series [1] stood at 1.36; in series [2] it was 50.6; in series [3] it was 6.46. Further, the Activity result in series [4] is on record as “Non-Toxic”.

As for `COC(=O)C1=CC(C)(C)CC(C)C1=O` (stereo not drawn), the fold change (FC) in series [1] worked out at 1.17; in series [2] it was 4.6; in series [3] it was 2.75. The Activity entry in series [4] was “Non-Toxic”.

As for `COC(=O)C1=CC(C)(C)C=CC1=O`, the fold change (FC) in series [1] is 1.35; in series [2] it was 10.3; in series [3], 3.39.

As for `CC1(C)C=C(Cl)C(=O)CC1`, the fold change (FC) came to 1.33 in series [1], 43.4 in series [2] and 4.42 in series [3].

Take `COC(=O)C1=CC(C)(C)CC(CCCC2CC(C)(C)C=C(C(=O)OC)C2=O)C1=O` (stereo not drawn): the fold change (FC) worked out at 4.71 in series [1] and 248 in series [3].

As for `CC1(C)C=C(CO)C(=O)CC1`, the fold change (FC) in series [1] was 0.72; in series [2] it was 1.46; in series [3], 0.77.

Turning to `COC(=O)C1=CC(C)(C)CC(CC#N)C1=O` (stereo not drawn), the fold change (FC) in series [1] is 1.03; in series [2], 17.1; in series [3], 2.22.

As to `COC(=O)CCC1CC(C)(C)C=C(C(=O)OC)C1=O` (stereo not drawn), the fold change (FC) was determined as 0.68 in series [1], 5.96 in series [2] and 1.24 in series [3].

As for `C=CCOC(=O)C1=CC(C)(C)CCC1=O`, the fold change (FC) in series [1] came to 1.39; in series [2] it was 94.8; in series [3], 4.36. Moreover, the mortality in series [4] was found to be 17%.

`CC1(C)C=C(COC(=O)C2CC(C)(C)CCC2=O)C(=O)CC1` (stereo not drawn): the fold change (FC) in series [1] was determined as 2.98; in series [2], 4.02; in series [3] it was 3.79.

With `COC(=O)C1=CC2(CC(C)C1=O)OCCO2` (stereo not drawn), the fold change (FC) in series [1] came to 0.98; in series [3], 2.49. Also, the Activity entry in series [4] was “Non-Toxic”.

On to `CC1(C)C=C(COC(=O)C2=CC(C)(C)CCC2=O)C(=O)CC1`, for which the fold change (FC) in series [1] was determined as 2.02; in series [2], 121; in series [3], 3.78. Also, in series [4], the mortality is recorded as 15%.

On to `CC1(C)C=C(I)C(=O)CC1`, for which the fold change (FC) stood at 1.22 in series [1], 17.4 in series [2] and 1.16 in series [3].

With `COC(=O)C1=CC2(CC(CC3CC4(C=C(C(=O)OC)C3=O)OCCO4)C1=O)OCCO2` (stereo not drawn), the fold change (FC) amounted to 0.94 in series [1], 15.9 in series [2] and 2.76 in series [3]. Also, in series [4], the mortality is 12%.

`COC(=O)C1=CC2(CC(CCCC3CC4(C=C(C(=O)OC)C3=O)OCCO4)C1=O)OCCO2` (stereo not drawn): the figures for the fold change (FC) in series [1], in series [2] and in series [3] were 1, 30.9 and 1.05, respectively. Moreover, the mortality in series [4] is reported as 9%.

In the case of `CC1(C)C=C(C(=O)OC(C)(C)C)C(=O)CC1`, the fold change (FC) in series [1] stood at 1.05; in series [2], 106; in series [3] it was 3.89. The mortality in series [4] is on record as 16%.

`COC(=O)C1CC(C)(C)C=CC1=O` (stereo not drawn): the fold change (FC) is 1.05 in series [1], 41.9 in series [2] and 3.2 in series [3].

Turning to `CCCCCCC1CC2(C=C(C(=O)OC)C1=O)OCCO2` (stereo not drawn), the values for the fold change (FC) in series [1], in series [2] and in series [3] were 1.4, 20.2 and 2.19, respectively. Also, the Activity entry in series [4] is “Non-Toxic”.

With `COC(=O)C1=CC(C)(C)CCC1O` (stereo not drawn), the fold change (FC) was found to be 1 in series [1], 1.29 in series [2] and 1.85 in series [3].

Take `COC(=O)C1=CC(C)(C)CC(CC2CC(C)(C)C=C(C(=O)OC)C2=O)C1=O` (stereo not drawn): the fold change (FC) in series [1] was 4.49; in series [2], 101; in series [3], 3.6. Also, in series [4], the mortality was 24%.

`COC(=O)C1=CC(C)(C)CC(Cc2ccccc2)C1=O` (stereo not drawn): the fold change (FC) in series [1] was determined as 0.95; in series [2], 48.5; in series [3] it was 0.92. In addition, the Activity result in series [4] is given as “Non-Toxic”.
